In data set [1] the target is T1, LC3/Nicotinamide phosphoribosyltransferase (Homo sapiens) (UniProt P43490+Q9BXW4+Q9GZQ8+Q9H492). Nature of the data set: Autophagosome tethering activity at NAMPT overexpressing human A2780 cells assessed as lysosome-mediated degradation of NAMPT at 0.1 uM incubated for 48 hrs. It is filed as cell-based. The essentials:
(§1)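 A2780 cells were exposed to compound for 48 h. The medium was then removed and the cells washed three times with PBS and lysed on ice in RIPA buffer for 30 min. Lysates were centrifuged at 1.2 × 10^5 g, 4 °C, for 15 min. Protein was quantified by BCA and denatured at 100 °C. Blots were blocked in 5% BSA/TBST for 2 h, probed with primary antibody at 4 °C overnight and secondary for 1 h, and NAMPT was read on Odyssey.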

Data set [2] concerns the target T1, LC3/Nicotinamide phosphoribosyltransferase (Homo sapiens). Nature of the data set: Autophagosome tethering activity at NAMPT overexpressing human A2780 cells assessed as lysosome-mediated degradation of NAMPT at 3 uM incubated for 48 hrs. The format is cell-based. The essentials:
as §1

The target in data set [3] is T2, Nicotinamide phosphoribosyltransferase (Homo sapiens, UniProt P43490). As to the kind of experiment: Inhibition of NAMPT (unknown origin) measured after 90 mins by measuring fluorescence intensity.
Target sequence in this assay (P43490 whole entry): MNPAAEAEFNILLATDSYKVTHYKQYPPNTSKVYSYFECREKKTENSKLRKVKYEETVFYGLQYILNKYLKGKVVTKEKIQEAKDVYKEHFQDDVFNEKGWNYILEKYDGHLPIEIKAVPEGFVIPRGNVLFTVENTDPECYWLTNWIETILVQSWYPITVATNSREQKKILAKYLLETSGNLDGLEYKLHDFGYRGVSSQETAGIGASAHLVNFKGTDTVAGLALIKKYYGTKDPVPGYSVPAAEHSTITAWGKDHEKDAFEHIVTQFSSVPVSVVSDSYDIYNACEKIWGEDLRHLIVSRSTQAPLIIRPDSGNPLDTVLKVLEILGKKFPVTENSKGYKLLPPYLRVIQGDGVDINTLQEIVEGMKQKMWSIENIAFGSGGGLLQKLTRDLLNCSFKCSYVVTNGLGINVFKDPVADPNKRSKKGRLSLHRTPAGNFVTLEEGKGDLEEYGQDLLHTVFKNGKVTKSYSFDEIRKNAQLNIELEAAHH
The target of data set [4] is T3, Microtubule-associated protein 1 light chain 3 beta (Homo sapiens, UniProt Q9GZQ8). Nature of the data set: Binding affinity to human recombinant LC3B assessed as dissociation constant incubated for 30 mins by fluorescence anisotropy assay. An outline of the steps: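 Fluorescence anisotropy used fluorescein-labeled ispinesib as the tracer, diluted to 50 nM in HEPES buffer, final 25 nM. A twofold serial dilution of LC3 protein in HEPES buffer was added. KD was derived from anisotropy. Measurements were done in triplicate and given as mean ± standard deviation.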
(In general: Polarisation of emitted light reports the rotation of a fluorescent probe.)

The test system of data set [5] is HeLa. As to the kind of experiment: Drug localization in human HeLa cells by measuring colocalization with lysosome probe treated for 2 hrs by confocal microscopy. It is filed as functional, cell-based. An outline of the steps:
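HeLa cells were treated with the green fluorescent probe for 2 h, then stained with a red lysosome probe for another 1.5 h. Colocalization was imaged by confocal microscopy.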

Data set [6] can be described thus: Inhibition of kinesin spindle protein (unknown origin). Also on record: species or system Homo sapiens.
Data set [7] has as its system A2780. As to the kind of experiment: Cytotoxicity against human A2780 cells. It is filed as functional, cell-based.
In data set [8] the target is T3, Microtubule-associated protein 1 light chain 3 beta. As to the kind of experiment: Binding affinity to human recombinant LC3B assessed as dissociation constant by isothermal titration calorimetry. The essentials: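 Reverse titration of recombinant LC3B (1500 μM in syringe) into a cell holding 100 μM ligand, in 20 mM HEPES-HCl pH 7.3, 100 mM NaCl, 1% DMSO, at 25 °C. Injections were spaced 120 s apart so the signal returned to baseline. Thermodynamic parameters and KD came from the titration isotherm.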
A general note: In ITC the heat of successive injections is recorded.

Data set [9] can be described thus: Stability of compound in 1640 culture medium measured up to 72 hrs by HPLC analysis. It is filed as physicochemical.
Data set [10] relates to HCT-116. As to the kind of experiment: Antiproliferative activity against human HCT-116 cells expressing NAMPT assessed as cell growth inhibition incubated for 72 hrs. It is filed as functional, cell-based.
Data set [11] has as its system A2780. Nature of the data set: Binding affinity to KSP in human A2780 cell lysate incubated at 51 to 63 degree Celsius for 4 hrs by Western blotting based CETSA method. It is filed as subcellular. The essentials: (§2)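 CETSA: A2780 cells were seeded at × 107/well and incubated overnight at 37 °C, 5% CO2. Compound was added at the indicated concentration for 4 h. Cells were collected and lysed by three 5-min liquid-nitrogen freeze cycles, then centrifuged at 1.2 × 10^5 g, 4 °C, for 15 min. Supernatants were denatured at 100 °C and protein level was detected by SDS-PAGE.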
Background: A western blot detects proteins with antibodies after separation by electrophoresis.

Data set [12] addresses T2, Nicotinamide phosphoribosyltransferase. Nature of the data set: Binding affinity to NAMPT in human A2780 cell lysate assessed as thermal stability incubated at 51 to 63 degree Celsius for 4 hrs by Western blotting based CETSA method. It is filed as subcellular. The essentials:
as §2
Target sequence in this assay (P43490 whole entry, looked up): as the sequence (P43490 whole entry) above

For data set [13], the system named is MDA-MB-231. As to the kind of experiment: Antiproliferative activity against human MDA-MB-231 cells overexpressing NAMPT assessed as cell growth inhibition incubated for 72 hrs. The format is functional, cell-based.
Data set [14] relates to A2780. As to the kind of experiment: Antiproliferative activity against human A2780 cells overexpressing NAMPT assessed as cell growth inhibition incubated for 72 hrs. It is filed as functional, cell-based. The settings on record: A2780, 72 h.
Data set [15] addresses T3, Microtubule-associated protein 1 light chain 3 beta. As to the kind of experiment: Binding affinity to LC3B (unknown origin) assessed as dissociation constant by surface plasmon resonance analysis.

SMILES strings stand for the structures. Active and inactive are the calls of the source. The rule behind the calls is not given here.

Usually IC50 stands for the concentration needed to halve the response being measured. On to `Cc1ccc(C(=O)N(CCCNC(=O)CCCCCCCCCN2CCN(S(=O)(=O)c3ccc(NC(=S)NCc4cccnc4)cc3)CC2)[C@@H](c2nc3cc(Cl)ccc3c(=O)n2Cc2ccccc2)C(C)C)cc1`, for which the Activity in data set [1] was found to be 85%; in [2], 92%. In addition, in data set [3], inhibition was half-maximal at 0.034 µM (IC50).

In the case of `Cc1ccc(C(=O)N(CCCNC(=O)CCCCCCN2CCN(S(=O)(=O)c3ccc(NC(=S)NCc4cccnc4)cc3)CC2)[C@@H](c2nc3cc(Cl)ccc3c(=O)n2Cc2ccccc2)C(C)C)cc1`, the Activity came out at 9% in data set [1] and 86% in data set [2]. In data set [3], half-maximal inhibition (IC50) required 0.015 µM.

Broadly, the Kd is a measure of binding affinity in units of concentration. As for `Cc1ccc(C(=O)N(CCCNC(=S)Nc2ccc3c(c2)C(=O)OC32c3ccc(O)cc3Oc3cc(O)ccc32)[C@@H](c2nc3cc(Cl)ccc3c(=O)n2Cc2ccccc2)C(C)C)cc1`, the Kd in data set [4] stood at 0.175 µM. For the same compound, the result in data set [5] was Active.

Regarding `Cc1ccc(C(=O)N(CCCNC(=O)CCCCCCCN2CCN(S(=O)(=O)c3ccc(NC(=S)NCc4cccnc4)cc3)CC2)[C@@H](c2nc3cc(Cl)ccc3c(=O)n2Cc2ccccc2)C(C)C)cc1`, the Activity in data set [1] was found to be 1%; in data set [2], 83%. Also, in data set [3], the midpoint of inhibition, the IC50, lay at 0.019 µM.

Take `Cc1ccc(C(=O)N(CCCNC(=O)CCCCCCCCCCN2CCN(S(=O)(=O)c3ccc(NC(=S)NCc4cccnc4)cc3)CC2)[C@@H](c2nc3cc(Cl)ccc3c(=O)n2Cc2ccccc2)C(C)C)cc1`: the results for the Activity in data set [1] and in [2] were 33% and 93%, respectively. Moreover, the IC50 in data set [3] amounted to 0.013 µM.

For the compound `Cc1ccc(C(=O)N(CCCNC(=O)CCOCCOCCOCCN2CCN(S(=O)(=O)c3ccc(NC(=S)NCc4cccnc4)cc3)CC2)[C@@H](c2nc3cc(Cl)ccc3c(=O)n2Cc2ccccc2)C(C)C)cc1`, the Activity in [1] was found to be 76%; in data set [2], 91%. In data set [3], the IC50 was 0.01 µM.

`Cc1ccc(C(=O)N(CCCN)[C@H](c2nc3cc(Cl)ccc3c(=O)n2Cc2ccccc2)C(C)C)cc1` returned a concentration for half-maximal inhibition (IC50) in data set [6] of 0.0005 µM. Besides, the outcome in [7] was Active. The Kd in data set [8] turned out to be 11.8 µM.

For `Cc1ccc(C(=O)N(CCCNC(=O)CCCCCCCCN2CCN(S(=O)(=O)c3ccc(NC(=S)NCc4cccnc4)cc3)CC2)[C@@H](c2nc3cc(Cl)ccc3c(=O)n2Cc2ccccc2)C(C)C)cc1`, the Stability entry in [9] was “Stable”. For the same compound, the outcome in data set [10], in data set [11], in data set [12] and in data set [13] was Active. In addition, the Activity amounted to 90% in data set [1] and 91% in data set [2]. The IC50 in [3] was 0.023 µM; in [14], 0.046 µM. Further, the Kd in data set [15] came to 0.933 µM.

In the case of `O=S(=O)(c1ccc(NC(=S)NCc2cccnc2)cc1)N1CCNCC1`, in [14], the IC50 was found to be 0.49 µM.

As to `Cc1ccc(C(=O)N(CCCNC(=O)CCOCCN2CCN(S(=O)(=O)c3ccc(NC(=S)NCc4cccnc4)cc3)CC2)[C@@H](c2nc3cc(Cl)ccc3c(=O)n2Cc2ccccc2)C(C)C)cc1`, the Activity in data set [1] was found to be 1%; in data set [2], 86%. Besides, the IC50 in [3] turned out to be 0.01 µM.

Source of the values: ChEMBL document CHEMBL5154920, “Ispinesib as an Effective Warhead for the Design of Autophagosome-Tethering Chimeras: Discovery of Potent Degraders of Nicotinamide Phosphoribosyltransferase (NAMPT)” (J Med Chem, 2022).
